Reference: ChEMBL document CHEMBL4371041, “Synthesis and evaluation of thieno[3,2-d]pyrimidine derivatives as novel FMS inhibitors” (Bioorg Med Chem Lett, 2019)

Key:
[1] = system: NFS-60; test: Growth inhibition of mouse NFS60 cells after 72 hrs by CellTiter96 AQueous one solution cell proliferation assay; format: functional; details: NFS-60, 72 h
[2] = Cmax in CD-1 mouse at 10 mg/kg, po; format: ADME, organism-based; parameters: dose 10 mg/kg, route oral; details: in vivo
[3] = Half life in CD-1 mouse at 10 mg/kg, po; format: ADME, organism-based; details: in vivo
[4] = Half life in CD-1 mouse at 3 mg/kg, iv; format: ADME, organism-based; details: in vivo
[5] = Cmax in CD-1 mouse at 3 mg/kg, iv; format: ADME, organism-based; parameters: dose 3 mg/kg, route intravenous; details: in vivo
[6] = Oral bioavailability in CD-1 mouse at 10 mg/kg; format: ADME, organism-based; details: in vivo
[7] = AUC (0 to 7 hrs) in CD-1 mouse at 3 mg/kg, iv; format: ADME, organism-based; parameters: dose 3 mg/kg, time < 7 hr, route intravenous; details: in vivo
[8] = AUC (0 to 7 hrs) in CD-1 mouse at 10 mg/kg, po; format: ADME, organism-based; parameters: time < 7 hr, dose 10 mg/kg, route oral; details: in vivo
[9] = Clearance in CD-1 mouse at 3 mg/kg, iv; format: ADME, organism-based; details: in vivo
[10] = Volume of distribution in CD-1 mouse at 3 mg/kg, iv; format: ADME, organism-based; details: in vivo
[11] = Tmax in CD-1 mouse at 10 mg/kg, po; format: ADME, organism-based; details: in vivo
[12] = Stability in human hepatocytes assessed as parent compound remaining measured after 60 mins; format: ADME, cell-based, Hepatocyte; details: read-out: Stability
[13] = biological target: Cytochrome P450 2C19 (Homo sapiens, UniProt P33261); test: Inhibition of CYP2C19 in human liver microsomes by LC-MS/MS analysis; format: ADME
How it was run: (§1)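 Reversible CYP inhibition measured in human liver microsomes; metabolite formation quantified by LC/MS/MS.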

[14] = biological target: Cytochrome P450 1A2 (Homo sapiens, UniProt P05177); test: Inhibition of CYP1A2 in human liver microsomes by LC-MS/MS analysis; format: ADME; how it was run: as §1
[15] = biological target: Cytochrome P450 2C9 (Homo sapiens, UniProt P11712); test: Inhibition of CYP2C9 in human liver microsomes by LC-MS/MS analysis; format: ADME; how it was run: as §1
[16] = biological target: Cytochrome P450 2D6 (Homo sapiens, UniProt P10635); test: Inhibition of CYP2D6 in human liver microsomes by LC-MS/MS analysis; format: ADME; how it was run: as §1
[17] = biological target: Cytochrome P450 3A4 (Homo sapiens, UniProt P08684); test: Inhibition of CYP3A4 in human liver microsomes by LC-MS/MS analysis; format: ADME; how it was run: as §1
Chain of Cytochrome P450 3A4 (P08684 whole entry): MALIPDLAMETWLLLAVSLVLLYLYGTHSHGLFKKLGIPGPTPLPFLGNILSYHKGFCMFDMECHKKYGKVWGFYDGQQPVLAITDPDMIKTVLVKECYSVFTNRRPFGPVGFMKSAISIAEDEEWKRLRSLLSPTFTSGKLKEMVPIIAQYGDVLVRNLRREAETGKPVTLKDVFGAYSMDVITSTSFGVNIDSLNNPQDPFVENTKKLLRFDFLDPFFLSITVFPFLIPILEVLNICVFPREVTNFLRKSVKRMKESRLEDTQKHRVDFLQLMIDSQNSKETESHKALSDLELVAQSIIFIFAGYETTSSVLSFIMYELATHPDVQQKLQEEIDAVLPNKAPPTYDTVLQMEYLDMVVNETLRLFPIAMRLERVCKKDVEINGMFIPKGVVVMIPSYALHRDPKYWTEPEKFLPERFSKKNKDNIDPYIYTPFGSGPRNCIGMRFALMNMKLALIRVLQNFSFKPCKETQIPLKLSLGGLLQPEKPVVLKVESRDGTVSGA

Chain of Cytochrome P450 1A2 (P05177 whole entry): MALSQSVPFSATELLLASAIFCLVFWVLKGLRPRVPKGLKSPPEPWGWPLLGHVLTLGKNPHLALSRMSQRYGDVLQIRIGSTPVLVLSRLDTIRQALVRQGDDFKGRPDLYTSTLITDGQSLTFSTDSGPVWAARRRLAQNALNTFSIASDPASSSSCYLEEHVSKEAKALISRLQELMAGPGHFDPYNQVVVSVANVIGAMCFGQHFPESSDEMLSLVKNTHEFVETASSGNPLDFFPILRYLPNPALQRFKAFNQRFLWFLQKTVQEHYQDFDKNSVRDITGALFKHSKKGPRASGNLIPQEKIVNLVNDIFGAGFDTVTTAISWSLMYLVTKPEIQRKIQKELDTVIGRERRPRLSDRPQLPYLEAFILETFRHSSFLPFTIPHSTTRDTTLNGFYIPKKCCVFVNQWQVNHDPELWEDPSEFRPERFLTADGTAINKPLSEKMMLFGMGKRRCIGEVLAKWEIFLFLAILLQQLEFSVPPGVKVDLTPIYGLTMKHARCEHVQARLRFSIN
Chain of Cytochrome P450 2C9 (P11712 whole entry): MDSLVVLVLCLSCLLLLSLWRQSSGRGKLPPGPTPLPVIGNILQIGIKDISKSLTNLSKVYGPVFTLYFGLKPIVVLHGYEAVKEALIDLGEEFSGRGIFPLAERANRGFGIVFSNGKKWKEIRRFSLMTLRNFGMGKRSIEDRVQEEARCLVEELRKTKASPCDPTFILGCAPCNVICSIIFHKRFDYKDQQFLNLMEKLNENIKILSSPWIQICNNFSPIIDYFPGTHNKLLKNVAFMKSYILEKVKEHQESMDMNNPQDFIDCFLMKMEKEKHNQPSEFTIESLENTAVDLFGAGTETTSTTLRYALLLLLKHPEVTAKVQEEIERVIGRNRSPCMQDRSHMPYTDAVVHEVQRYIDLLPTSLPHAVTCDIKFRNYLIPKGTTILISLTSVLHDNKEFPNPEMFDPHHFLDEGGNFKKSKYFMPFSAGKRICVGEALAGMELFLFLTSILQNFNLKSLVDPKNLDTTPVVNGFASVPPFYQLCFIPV
Chain of Cytochrome P450 2D6 (P10635 whole entry): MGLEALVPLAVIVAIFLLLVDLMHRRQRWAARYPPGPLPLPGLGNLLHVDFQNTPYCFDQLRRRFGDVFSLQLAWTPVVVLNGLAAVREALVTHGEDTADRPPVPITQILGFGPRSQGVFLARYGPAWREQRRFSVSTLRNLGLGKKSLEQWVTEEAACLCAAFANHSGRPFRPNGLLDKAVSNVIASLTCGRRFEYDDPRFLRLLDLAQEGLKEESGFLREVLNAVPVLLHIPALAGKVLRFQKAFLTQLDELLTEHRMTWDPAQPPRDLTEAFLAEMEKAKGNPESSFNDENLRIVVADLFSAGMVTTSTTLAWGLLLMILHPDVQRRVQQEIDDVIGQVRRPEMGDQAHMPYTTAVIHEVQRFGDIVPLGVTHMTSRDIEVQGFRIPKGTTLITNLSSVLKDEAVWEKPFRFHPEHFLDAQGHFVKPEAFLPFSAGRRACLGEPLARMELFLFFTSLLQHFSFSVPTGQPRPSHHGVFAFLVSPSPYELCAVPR
Chain of Cytochrome P450 2C19 (P33261 whole entry): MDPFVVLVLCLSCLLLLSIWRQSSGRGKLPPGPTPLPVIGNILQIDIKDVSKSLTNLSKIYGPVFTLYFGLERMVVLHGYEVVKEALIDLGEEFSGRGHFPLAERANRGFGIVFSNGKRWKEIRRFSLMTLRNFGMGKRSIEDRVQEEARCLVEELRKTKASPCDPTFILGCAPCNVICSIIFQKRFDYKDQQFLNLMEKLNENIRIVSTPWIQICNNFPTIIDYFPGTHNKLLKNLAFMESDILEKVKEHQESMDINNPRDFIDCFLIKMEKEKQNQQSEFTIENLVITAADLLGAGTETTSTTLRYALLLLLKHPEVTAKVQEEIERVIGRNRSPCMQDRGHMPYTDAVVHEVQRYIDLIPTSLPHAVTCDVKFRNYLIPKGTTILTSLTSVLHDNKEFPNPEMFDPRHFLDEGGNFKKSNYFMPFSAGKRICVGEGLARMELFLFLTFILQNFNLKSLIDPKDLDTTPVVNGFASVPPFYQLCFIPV

SMILES	GI50 [1]	other results
Nc1ncnc2c(C(=O)Nc3cccc4c3c(Br)nn4Cc3cccc(F)n3)csc12	233 nM	
CCc1nn(Cc2cccc(C)n2)c2cccc(NC(=O)c3csc4c(N)ncnc34)c12	> 10000 nM	
Nc1ncnc2c(C(=O)Nc3cccc4c3c(Br)nn4Cc3cccc(Br)n3)csc12	243 nM	
Nc1ncnc2c(C(=O)Nc3cccc4c3c(Br)nn4Cc3ccccc3)csc12	1000 nM	
Nc1ncnc2c(C(=O)Nc3cccc4c3c(Br)nn4Cc3ccccn3)csc12	2500 nM	
CCn1nc(Cn2nc(Br)c3c(NC(=O)c4csc5c(N)ncnc45)cccc32)cc1C(C)C	62 nM	
Nc1ncnc2c(C(=O)Nc3cccc4c3c(Br)nn4Cc3ccncc3)csc12	135 nM	
C=Cc1nn(Cc2cccc(C)n2)c2cccc(NC(=O)c3csc4c(N)ncnc34)c12	4460 nM	
Cc1cccc(Cn2nc(Br)c3c(NC(=O)c4csc5c(N)ncnc45)cccc32)n1	27.5 to 28 nM	Cmax [2]: 1620 ng/mL; half-life [3]: 3.9 h; half-life [4]: 2.6 h; Cmax [5]: 2400 ng/mL; bioavailability [6]: 37%; AUC(0-t) at 7 h [7]: 5760 ng·h/mL; AUC(0-t) at 7 h [8]: 6060 ng·h/mL; clearance [9]: 6.67 mL/min/kg; Vd [10]: 1.4 L/kg; Tmax [11]: 1 h
COc1ccc(COc2ccc(Cc3cnc(N)nc3N)cc2OC)cc1 [GW632580X]	94 nM	
Cc1cccc(Cn2nc(I)c3c(NC(=O)c4csc5c(N)ncnc45)cccc32)n1	30 nM	
Nc1ncnc2c(C(=O)Nc3cccc4c3c(Br)nn4CC3CCCCC3)csc12	254 nM	
C#CCn1nc(Br)c2c(NC(=O)c3csc4c(N)ncnc34)cccc21	> 10000 nM	
Cc1cccc(Cn2nc(Cl)c3c(NC(=O)c4csc5c(N)ncnc45)cccc32)n1	8 nM	remaining at 1 h [12]: 66%
COc1cccc(Cn2nc(Br)c3c(NC(=O)c4csc5c(N)ncnc45)cccc32)n1	34 nM	
Nc1ncnc2c(C(=O)Nc3cccc4c3c(Br)nn4Cc3cccnc3)csc12	77 nM	IC50 [13]: 2020 nM; IC50 [14]: < 250 nM; IC50 [15]: 1380 nM; IC50 [16]: > 20000 nM; IC50 [17]: 310 nM
COc1ccc(Cn2nc(Br)c3c(NC(=O)c4csc5c(N)ncnc45)cccc32)cc1	2390 nM	
